Source: ChEMBL document CHEMBL1269008, “Electron density guided fragment-based lead discovery of ketohexokinase inhibitors” (J Med Chem, 2010)
Values after ≈ are worked out from the molar mass of the structure shown.

How the values were obtained:
[1] = Volume of distribution in Sprague-Dawley rat at 2 mg/kg, iv and 10 mg/kg, po; format: ADME, organism-based; settings: in vivo
Outline: (§1)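 Male SPF Sprague-Dawley rats (~250 g), n=4, vehicle 20% HPBCD at pH 4.5. Dosing was 2.0 mg/kg iv into the jugular vein, with blood taken at 7 and 20 min and 1, 2, 4, 8 and 24 h. Oral arm was 10 mg/kg by gastric intubation. Parameters came from each animal's plasma profile.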

[2] = molecular target: 5-hydroxytryptamine receptor 7 (Homo sapiens) (UniProt P34969); test: Inhibition of 5HT7 at 10 uM
[3] = molecular target: 5-hydroxytryptamine receptor 2B (Homo sapiens) (UniProt P41595); test: Inhibition of 5HT2B at 10 uM
[4] = Permeability from basolateral to apical side of human Caco-2 cells; format: ADME, cell-based
Outline: (§2)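 Caco-2 monolayers cultured 21 days on Transwells. Compound at 10 μM in HBSS with 25 mM HEPES pH 7.4, added to the apical or basolateral side. Lucifer Yellow in donor buffer checked monolayer integrity. After 1 h at 37 °C, both chambers were sampled into acetonitrile with internal standard and measured by LC-MS/MS to calculate Papp.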

Cytochrome P450 1A2 = molecular target: T1, Cytochrome P450 1A2 (Homo sapiens, UniProt P05177); test: Inhibition of human recombinant CYP1A2; format: ADME
T1 sequence (P05177 whole entry): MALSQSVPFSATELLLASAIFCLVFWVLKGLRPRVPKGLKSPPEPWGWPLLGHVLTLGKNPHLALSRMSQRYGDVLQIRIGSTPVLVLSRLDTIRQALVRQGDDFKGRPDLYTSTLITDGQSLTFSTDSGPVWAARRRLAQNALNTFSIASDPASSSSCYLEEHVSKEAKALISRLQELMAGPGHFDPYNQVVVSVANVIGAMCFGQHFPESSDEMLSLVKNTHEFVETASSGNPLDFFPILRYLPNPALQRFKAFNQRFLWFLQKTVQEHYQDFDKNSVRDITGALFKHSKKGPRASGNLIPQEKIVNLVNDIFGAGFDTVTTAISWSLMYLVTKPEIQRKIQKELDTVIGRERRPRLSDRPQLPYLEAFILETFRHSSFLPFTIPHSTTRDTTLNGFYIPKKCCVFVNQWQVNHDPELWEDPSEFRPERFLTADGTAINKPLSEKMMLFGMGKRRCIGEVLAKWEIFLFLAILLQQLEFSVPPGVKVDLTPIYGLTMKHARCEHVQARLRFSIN

[5] = molecular target: T2, 5-hydroxytryptamine receptor 1A (Homo sapiens) (UniProt P08908); test: Inhibition of 5HT1A at 10 uM
T2 sequence (whole entry): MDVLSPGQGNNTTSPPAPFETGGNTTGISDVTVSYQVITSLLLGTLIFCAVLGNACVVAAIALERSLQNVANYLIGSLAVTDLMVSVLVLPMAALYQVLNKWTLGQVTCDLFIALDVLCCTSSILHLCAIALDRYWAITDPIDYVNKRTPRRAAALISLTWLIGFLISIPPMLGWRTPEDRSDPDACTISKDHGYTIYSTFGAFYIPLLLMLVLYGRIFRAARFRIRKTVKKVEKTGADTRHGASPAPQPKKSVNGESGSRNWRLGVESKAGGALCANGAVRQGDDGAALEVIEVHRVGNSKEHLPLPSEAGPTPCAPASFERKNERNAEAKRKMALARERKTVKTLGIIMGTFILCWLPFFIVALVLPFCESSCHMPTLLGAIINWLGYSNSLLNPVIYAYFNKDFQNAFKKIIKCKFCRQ

[6] = Aqueous solubility of the compound in […]; format: physicochemical
[7] = Metabolic stability in human liver microsomes after 10 mins; format: ADME, Microsome; settings: read-out: Stability
[8] = Aqueous solubility of the compound in phosphate buffered saline at pH 7.4; format: physicochemical
[9] = Clearance in Sprague-Dawley rat at 2 mg/kg, iv and 10 mg/kg, po; format: ADME, organism-based; settings: in vivo; outline: as §1
Cytochrome P450 2C19 = Cytochrome P450 2C19 (Homo sapiens, UniProt P33261); test: Inhibition of human recombinant CYP2C19; format: ADME
Cytochrome P450 2C9 = Cytochrome P450 2C9 (Homo sapiens, UniProt P11712); test: Inhibition of human recombinant CYP2C9; format: ADME
[10] = Cmax in Sprague-Dawley rat at 10 mg/kg, po; format: ADME, organism-based; set-up: dose 10 mg/kg, route oral; settings: in vivo
Outline: (§3)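 Male SPF Sprague-Dawley rats (~250 g), n=4. HCl salt dissolved in 20% HPBCD, adjusted to pH 4.5 with NaOH. 10 mg/kg by gastric intubation. Blood sampled at 0.5, 1, 2, 4, 8 and 24 h. Parameters derived from each animal's plasma concentration-time profile by limited PK analysis.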

[11] = Oral bioavailability in Sprague-Dawley rat at 10 mg/kg; format: ADME, organism-based; settings: in vivo; outline: as §3
[12] = Aqueous solubility of the compound in water; format: physicochemical
[13] = Inhibition of PKA at 10 uM
Outline: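 Commercial panel of 200 protein kinases, with compound at 10 μM and ATP at 10 μM. Percent inhibition is from a single concentration.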

[14] = Metabolic stability in rat liver microsomes after 10 mins; format: ADME, Microsome; settings: read-out: Stability
[15] = AUClast in Sprague-Dawley rat at 10 mg/kg, po; format: ADME, organism-based; set-up: time 0 - last, dose 10 mg/kg, route oral; settings: plasma; outline: as §3
Cytochrome P450 3A4 = Cytochrome P450 3A4 (Homo sapiens, UniProt P08684); test: Inhibition of human recombinant CYP3A4; format: ADME
[16] = Permeability from apical to basolateral side of human Caco-2 cells; format: ADME, cell-based; outline: as §2
Cytochrome P450 2D6 = Cytochrome P450 2D6 (Homo sapiens, UniProt P10635); test: Inhibition of human recombinant CYP2D6; format: ADME
[17] = Aqueous solubility of the compound in phosphate buffered saline at pH 2; format: physicochemical

Sequence of 5-hydroxytryptamine receptor 7 (Homo sapiens) (P34969 whole entry): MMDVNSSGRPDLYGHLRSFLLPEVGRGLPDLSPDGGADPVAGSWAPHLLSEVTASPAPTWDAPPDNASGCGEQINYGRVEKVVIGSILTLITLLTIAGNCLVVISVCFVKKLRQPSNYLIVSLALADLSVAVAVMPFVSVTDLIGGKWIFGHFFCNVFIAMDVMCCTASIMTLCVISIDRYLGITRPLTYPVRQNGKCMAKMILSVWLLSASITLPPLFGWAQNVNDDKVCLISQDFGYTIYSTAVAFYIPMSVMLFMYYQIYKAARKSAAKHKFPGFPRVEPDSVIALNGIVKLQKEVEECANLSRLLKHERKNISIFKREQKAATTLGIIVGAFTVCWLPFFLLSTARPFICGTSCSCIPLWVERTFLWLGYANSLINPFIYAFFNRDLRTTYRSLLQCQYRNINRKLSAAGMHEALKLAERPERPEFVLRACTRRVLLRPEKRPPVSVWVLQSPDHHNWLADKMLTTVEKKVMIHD
Sequence of Cytochrome P450 2C19 (P33261 whole entry): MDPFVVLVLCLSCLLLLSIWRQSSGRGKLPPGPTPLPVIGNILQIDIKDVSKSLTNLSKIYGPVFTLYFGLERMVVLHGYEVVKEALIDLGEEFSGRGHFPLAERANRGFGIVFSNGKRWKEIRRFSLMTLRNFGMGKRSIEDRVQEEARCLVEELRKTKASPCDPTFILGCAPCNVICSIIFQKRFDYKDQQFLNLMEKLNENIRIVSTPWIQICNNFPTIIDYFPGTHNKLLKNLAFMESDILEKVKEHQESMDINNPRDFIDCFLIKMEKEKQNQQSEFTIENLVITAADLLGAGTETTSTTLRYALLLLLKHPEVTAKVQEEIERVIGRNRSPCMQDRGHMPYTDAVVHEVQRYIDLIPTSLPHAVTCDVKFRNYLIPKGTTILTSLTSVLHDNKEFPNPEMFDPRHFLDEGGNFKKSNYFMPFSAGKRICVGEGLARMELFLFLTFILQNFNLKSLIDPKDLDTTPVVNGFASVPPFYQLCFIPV
Sequence of Cytochrome P450 3A4 (P08684 whole entry): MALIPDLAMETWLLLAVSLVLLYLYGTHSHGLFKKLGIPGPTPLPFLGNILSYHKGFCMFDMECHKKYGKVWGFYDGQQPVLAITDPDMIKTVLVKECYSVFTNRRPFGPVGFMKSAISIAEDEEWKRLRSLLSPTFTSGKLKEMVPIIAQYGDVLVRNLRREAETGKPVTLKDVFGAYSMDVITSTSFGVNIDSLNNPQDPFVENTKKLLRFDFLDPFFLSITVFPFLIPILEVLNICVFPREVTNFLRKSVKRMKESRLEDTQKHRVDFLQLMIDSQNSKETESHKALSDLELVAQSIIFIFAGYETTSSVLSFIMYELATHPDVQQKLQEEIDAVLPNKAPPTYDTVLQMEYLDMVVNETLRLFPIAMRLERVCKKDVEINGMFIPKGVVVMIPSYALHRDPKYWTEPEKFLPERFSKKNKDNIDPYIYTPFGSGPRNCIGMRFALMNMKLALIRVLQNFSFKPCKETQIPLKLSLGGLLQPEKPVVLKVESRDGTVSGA
Sequence of Cytochrome P450 2C9 (P11712 whole entry): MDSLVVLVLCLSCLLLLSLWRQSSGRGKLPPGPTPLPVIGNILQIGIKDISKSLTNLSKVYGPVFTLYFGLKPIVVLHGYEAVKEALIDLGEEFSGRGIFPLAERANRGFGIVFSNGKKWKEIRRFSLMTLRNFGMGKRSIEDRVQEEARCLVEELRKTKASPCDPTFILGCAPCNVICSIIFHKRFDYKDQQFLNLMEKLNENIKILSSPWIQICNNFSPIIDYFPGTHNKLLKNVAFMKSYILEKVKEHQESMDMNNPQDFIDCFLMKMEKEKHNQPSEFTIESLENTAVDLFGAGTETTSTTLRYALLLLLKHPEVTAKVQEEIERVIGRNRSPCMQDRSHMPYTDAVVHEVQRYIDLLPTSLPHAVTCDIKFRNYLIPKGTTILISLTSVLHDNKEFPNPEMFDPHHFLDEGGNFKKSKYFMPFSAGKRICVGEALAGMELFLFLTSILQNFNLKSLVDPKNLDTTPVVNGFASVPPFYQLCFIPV
Sequence of Cytochrome P450 2D6 (P10635 whole entry): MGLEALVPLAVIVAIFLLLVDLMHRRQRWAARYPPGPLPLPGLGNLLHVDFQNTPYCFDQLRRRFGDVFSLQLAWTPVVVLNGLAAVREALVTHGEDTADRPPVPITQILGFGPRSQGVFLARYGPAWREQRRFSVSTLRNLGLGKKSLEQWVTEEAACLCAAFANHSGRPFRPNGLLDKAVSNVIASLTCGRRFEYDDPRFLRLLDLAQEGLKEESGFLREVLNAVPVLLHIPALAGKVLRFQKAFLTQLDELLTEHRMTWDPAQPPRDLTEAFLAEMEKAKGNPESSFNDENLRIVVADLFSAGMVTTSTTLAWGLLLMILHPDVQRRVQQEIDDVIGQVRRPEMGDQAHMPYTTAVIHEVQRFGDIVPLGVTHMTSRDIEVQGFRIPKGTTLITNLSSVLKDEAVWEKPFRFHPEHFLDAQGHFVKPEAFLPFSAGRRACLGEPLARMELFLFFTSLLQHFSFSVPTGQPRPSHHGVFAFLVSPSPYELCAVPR
Sequence of 5-hydroxytryptamine receptor 2B (Homo sapiens) (P41595 whole entry): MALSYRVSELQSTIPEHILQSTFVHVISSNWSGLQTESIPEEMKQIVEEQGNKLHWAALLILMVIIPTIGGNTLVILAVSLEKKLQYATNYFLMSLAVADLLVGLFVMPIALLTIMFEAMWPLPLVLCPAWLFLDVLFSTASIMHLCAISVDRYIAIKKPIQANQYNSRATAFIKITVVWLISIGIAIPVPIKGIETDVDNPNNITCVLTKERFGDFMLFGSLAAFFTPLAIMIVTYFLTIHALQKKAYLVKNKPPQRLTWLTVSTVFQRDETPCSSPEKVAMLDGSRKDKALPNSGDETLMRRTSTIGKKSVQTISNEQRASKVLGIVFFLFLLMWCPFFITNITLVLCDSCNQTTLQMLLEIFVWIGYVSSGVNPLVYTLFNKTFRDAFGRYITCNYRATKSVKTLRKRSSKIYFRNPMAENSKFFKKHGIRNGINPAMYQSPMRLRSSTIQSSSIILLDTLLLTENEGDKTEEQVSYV

CSc1nn(-c2ccccc2)c2cc(NC(=O)C3CCNCC3)ccc12
Vd [1]: 8.53 L/kg | inhibition [2]: 95% | inhibition [3]: 91% | Papp B→A [4]: 9.47 ×10⁻⁶ cm/s | IC50 (Cytochrome P450 1A2): > 10 µM | inhibition [5]: 83% | solubility [6]: 40 µM (≈ 14.7 µg/mL) | remaining at 10 min [7]: 96% | solubility [8]: 45.2 µM (≈ 16.6 µg/mL) | clearance [9]: 11.6 mL/min/kg | IC50 (Cytochrome P450 2C19): > 10 µM | IC50 (Cytochrome P450 2C9): > 10 µM | Cmax [10]: 529 ng/mL | bioavailability [11]: 75.4% | solubility [12]: 40.7 µM (≈ 14.9 µg/mL) | inhibition [13]: 99% | remaining at 10 min [14]: 95% | AUC(0-t) [15]: 9030 ng·h/mL | IC50 (Cytochrome P450 3A4): > 10 µM | Papp A→B [16]: 1.65 ×10⁻⁶ cm/s | IC50 (Cytochrome P450 2D6): > 10 µM | solubility [17]: 35.3 µM (≈ 12.9 µg/mL)
